Measured values from ChEMBL document CHEMBL1141552, “Synthesis and antitubercular activity of 7-(R)- and 7-(S)-methyl-2-nitro-6-(S)-(4-(trifluoromethoxy)benzyloxy)-6,7-dihydro-5H-imidazo[2,1-b][1,3]oxazines, analogues of PA-824” (Bioorg Med Chem Lett, 2008).

How the values were obtained:
Assay type in all cases: functional
[1] = system: Mycobacterium tuberculosis; assay: Antitubercular activity against Mycobacterium tuberculosis H37Rv T2 nitroreductase mutant
In short: (§1)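 Broth dilution MIC99 against Mtb H37Rv (ATCC 27294) and its H37Rv mutants under aerobic conditions. Compound stocks were made in DMSO at 20 mM.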

[2] = system: Mycobacterium tuberculosis; assay: Antitubercular activity against Mycobacterium tuberculosis H37Rv T3 nitroreductase mutant; in short: as §1
[3] = system: Mycobacterium tuberculosis; assay: Antitubercular activity against Mycobacterium tuberculosis H37Rv 5A1 nitroreductase mutant; in short: as §1

Measured: MIC

C[C@H]1Oc2nc([N+](=O)[O-])cn2C[C@@H]1OCc1ccc(OC(F)(F)F)cc1
>100 µM: all assays above

C[C@@H]1Oc2nc([N+](=O)[O-])cn2C[C@@H]1OCc1ccc(OC(F)(F)F)cc1
>100 µM: all assays above

O=[N+]([O-])c1cn2c(n1)OC[C@@H](OCc1ccc(OC(F)(F)F)cc1)C2 [PRETOMANID]
>100 µM: all assays above
